One may read the IC50 as the point on the concentration scale where inhibition reaches its midpoint. Broadly, the inhibition is the change of the read-out against control, counted positive when it falls.

The source of these data is ChEMBL document CHEMBL4351015, “Design, synthesis and biological evaluation of 3-(imidazo[1,2-a]pyrazin-3-ylethynyl)-2-methylbenzamides as potent and selective pan-tropomyosin receptor kinase (TRK) inhibitors” (Eur J Med Chem, 2019).

Data set [1] can be described thus: Ratio of drug concentration in brain to blood of Sprague-Dawley rat at 25 mg/kg, po administered via gavage incubated for 2 hrs by LC/MS-MS analysis. Format: ADME, organism-based. The following applies: brain and blood, read-out: BBR.
The target in data set [2] is T1, BDNF/NT-3 growth factors receptor (Homo sapiens, UniProt Q16620). Briefly: Inhibition of recombinant human His-tagged TrkB catalytic domain (526 to 838 residues) expressed in baculovirus expression system using tyr 01 as substrate incubated for 1 hr by Z'-Lyte assay.
Target sequence in this assay (Q16620 whole entry, the tested form may be a part): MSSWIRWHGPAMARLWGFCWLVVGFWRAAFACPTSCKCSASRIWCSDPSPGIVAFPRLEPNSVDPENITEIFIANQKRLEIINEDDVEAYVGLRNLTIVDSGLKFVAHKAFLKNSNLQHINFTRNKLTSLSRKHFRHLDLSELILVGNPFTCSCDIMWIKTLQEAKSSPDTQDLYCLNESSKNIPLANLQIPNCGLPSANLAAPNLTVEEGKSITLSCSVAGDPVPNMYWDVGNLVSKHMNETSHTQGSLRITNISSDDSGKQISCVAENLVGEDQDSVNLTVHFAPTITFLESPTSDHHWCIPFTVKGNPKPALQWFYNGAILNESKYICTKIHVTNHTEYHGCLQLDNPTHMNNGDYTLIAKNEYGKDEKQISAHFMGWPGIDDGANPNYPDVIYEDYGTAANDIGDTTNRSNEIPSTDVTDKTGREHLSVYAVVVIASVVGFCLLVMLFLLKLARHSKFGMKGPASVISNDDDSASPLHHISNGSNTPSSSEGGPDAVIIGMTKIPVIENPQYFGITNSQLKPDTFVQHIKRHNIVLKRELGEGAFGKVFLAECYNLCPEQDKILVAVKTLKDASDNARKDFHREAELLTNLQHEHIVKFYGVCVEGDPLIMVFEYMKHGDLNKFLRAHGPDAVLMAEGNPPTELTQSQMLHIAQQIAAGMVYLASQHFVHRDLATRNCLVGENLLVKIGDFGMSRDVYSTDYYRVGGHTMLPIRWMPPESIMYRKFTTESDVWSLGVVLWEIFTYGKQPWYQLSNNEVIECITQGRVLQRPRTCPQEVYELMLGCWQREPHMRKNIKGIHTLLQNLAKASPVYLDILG
The target in data set [3] is NT-3 growth factor receptor (Homo sapiens, UniProt Q16288). Briefly: Inhibition of recombinant human His-tagged TrkC cytoplasmic domain (510 to 825 residues) expressed in baculovirus using tyr 01 as substrate incubated for 1 hr by Z'-Lyte assay.
Data set [4] has as its target Tyrosine-protein kinase ABL1 (Homo sapiens, UniProt P00519). Briefly: Inhibition of recombinant full length human His-tagged ABL1 expressed in baculovirus infected insect cells using tyr 02 as substrate incubated for 2 hr by Z'-Lyte assay.
Data set [5] concerns the target T1, BDNF/NT-3 growth factors receptor. Briefly: Inhibition of TrkB (unknown origin) transfected in human SH-SY5Y cells assessed as decrease in BDNF-induced TrkB phosphorylation incubated for 6 hrs followed by BDNF addition further incubated for 30 mins by Western blot analysis. The format is cell-based. In a few lines:
(§1)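 SH-SY5Y-TrkB stable transfectants were pretreated with 0–2.0 µM compound for 6 h, then given BDNF 10 ng/mL or none for 30 min. Lysates were run on 8–12% SDS-PAGE, blotted to PVDF and blocked in 5% BSA. Primary antibodies were applied overnight at 4 °C, then HRP secondary, with ECL detection. Phospho and total TrkB, PLC-γ1, Akt (Ser473, Thr308) and Erk were probed, with GAPDH as control.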
Target sequence in this assay (Q16620 32-822 limits assumed): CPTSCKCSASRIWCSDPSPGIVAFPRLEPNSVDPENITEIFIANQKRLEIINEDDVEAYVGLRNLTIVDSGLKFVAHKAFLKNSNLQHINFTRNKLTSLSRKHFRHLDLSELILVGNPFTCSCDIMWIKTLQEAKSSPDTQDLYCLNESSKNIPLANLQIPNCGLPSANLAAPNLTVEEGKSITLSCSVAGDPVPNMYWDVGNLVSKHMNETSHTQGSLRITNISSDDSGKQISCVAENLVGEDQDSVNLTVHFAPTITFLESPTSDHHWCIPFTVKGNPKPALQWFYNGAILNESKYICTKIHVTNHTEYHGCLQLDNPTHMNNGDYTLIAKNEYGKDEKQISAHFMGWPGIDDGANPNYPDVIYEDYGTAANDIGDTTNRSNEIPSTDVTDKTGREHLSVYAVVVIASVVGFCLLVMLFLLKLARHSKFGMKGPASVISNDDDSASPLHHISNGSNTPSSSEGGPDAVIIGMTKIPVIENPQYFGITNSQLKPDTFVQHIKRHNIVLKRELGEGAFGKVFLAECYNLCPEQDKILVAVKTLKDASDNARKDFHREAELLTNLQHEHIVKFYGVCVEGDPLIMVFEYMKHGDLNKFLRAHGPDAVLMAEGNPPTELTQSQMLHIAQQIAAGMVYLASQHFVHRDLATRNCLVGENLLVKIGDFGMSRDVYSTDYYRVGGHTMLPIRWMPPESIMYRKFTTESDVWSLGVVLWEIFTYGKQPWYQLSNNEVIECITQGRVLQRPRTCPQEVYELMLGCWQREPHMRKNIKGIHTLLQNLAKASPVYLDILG

For data set [6] the target is unchanged. Briefly: Inhibition of BDNF-induced TrkB (unknown origin) activation transfected in human SH-SY5Y cells assessed as decrease in Akt phosphorylation at Thr308 residue incubated for 6 hrs followed by BDNF addition further incubated for 30 mins by Western blot analysis. The format is cell-based. The procedure, abridged:
as §1
(In general: A western blot detects proteins with antibodies after separation by electrophoresis.)
Target sequence in this assay (Q16620 32-822 limits assumed): as above

The target is the same in data set [7]. Briefly: Inhibition of TrkB (unknown origin) transfected in human SH-SY5Y cells assessed as decrease in BDNF-induced TrkB phosphorylation at >=16 nM incubated for 6 hrs followed by BDNF addition further incubated for 30 mins by Western blot analysis. The format is cell-based. In a few lines:
as §1
Target sequence in this assay (Q16620 32-822 limits assumed): as above

The target in data set [8] is RAC-alpha serine/threonine-protein kinase (Homo sapiens, UniProt P31749). Briefly: Effect on ATK phosphorylation in BDNF-induced human SH-SY5Y cells up to 2 uM preincubated for 6 hrs followed by BDNF addition and measured after 30 mins by Western blot analysis. The format is cell-based. To be noted: 0.5 h.
Data set [9] can be described thus: Effect on ERK phosphorylation in BDNF-induced human SH-SY5Y cells up to 2 uM preincubated for 6 hrs followed by BDNF addition and measured after 30 mins by Western blot analysis. To be noted: 0.5 h. The format is cell-based.
The subject of data set [10] is SH-SY5Y. Briefly: Inhibition of cell migration in human SH-SY5Y cells transfected with TrkB (unknown origin) assessed as reduction in BDNF-induced wound closure at 8 nM incubated for 24 hrs by bright field microscopy relative to control. Format: functional. The procedure, abridged: (§2)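 SH-SY5Y-TrkB monolayers were grown to near confluence and scratched with a pipette tip, then washed with PBS. Cells were incubated 24 h in MEM/F-12 with 2% FBS, with or without BDNF 10 ng/mL and with compound. Three random fields were imaged by bright-field microscopy and % wound closure was measured. Run three times, each in triplicate.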

Data set [11] relates to SH-SY5Y. Briefly: Inhibition of cell migration in human SH-SY5Y cells transfected with TrkB (unknown origin) assessed as reduction in BDNF-induced wound closure at 40 nM incubated for 24 hrs by bright field microscopy relative to control. The format is functional. In a few lines: as §2
Data set [12] has as its system SH-SY5Y. Briefly: Inhibition of BDNF-induced cell invasion in human SH-SY5Y cells transfected with TrkB (unknown origin) incubated for 24 hrs by crystal violet staining microscopy-based matrigel assay. The format is functional. In a few lines:
(§3)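 Invasion through Matrigel chambers: 1.5 X 10⁶ SH-SY5Y-TrkB cells in FBS-free medium with 0, 8, 40 or 200 nM compound were placed on top. Complete medium with or without BDNF 10 ng/mL went below. After 24 h at 37 °C, cells were fixed in methanol and stained with 0.25% crystal violet, and top-surface cells were removed. Six random fields were counted at 200X; mean of three independent experiments.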

In data set [13] the test system is SH-SY5Y. Briefly: Inhibition of BDNF-induced cell migration in human SH-SY5Y cells transfected with TrkB (unknown origin) at 8 nM incubated for 24 hrs by crystal violet staining microscopy based transwell assay relative to control. Format: functional. The procedure, abridged:
(§4)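 Transwell migration: 1.5 X 10⁶ SH-SY5Y-TrkB cells in FBS-free medium containing 0, 8, 40 or 200 nM compound went in the top chamber. The bottom chamber held complete medium with or without BDNF 10 ng/mL. After 24 h at 37 °C, cells were methanol-fixed and stained with 0.25% crystal violet, and non-migrated cells were removed. Cells were counted in six random fields at 200X; mean of three independent experiments.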

In data set [14] the test system is SH-SY5Y. Briefly: Inhibition of BDNF-induced cell migration in human SH-SY5Y cells transfected with TrkB (unknown origin) at 40 nM incubated for 24 hrs by crystal violet staining microscopy based transwell assay relative to control. Format: functional. In a few lines: as §4
Data set [15] has as its system SH-SY5Y. Briefly: Inhibition of BDNF-induced cell migration in human SH-SY5Y cells transfected with TrkB (unknown origin) at 200 nM incubated for 24 hrs by crystal violet staining microscopy based transwell assay relative to control. The format is functional. In a few lines: as §4
Data set [16] has as its system SH-SY5Y. Briefly: Inhibition of BDNF-induced cell invasion in human SH-SY5Y cells transfected with TrkB (unknown origin) at 40 nM incubated for 24 hrs by crystal violet staining microscopy-based matrigel assay relative to control. Format: functional. The procedure, abridged:
as §3

For data set [17], the system named is SH-SY5Y. Briefly: Inhibition of BDNF-induced cell invasion in human SH-SY5Y cells transfected with TrkB (unknown origin) at 200 nM incubated for 24 hrs by crystal violet staining microscopy-based matrigel assay relative to control. The format is functional. The procedure, abridged: as §3
The test system of data set [18] is SH-SY5Y. Briefly: Antiproliferative activity against human SH-SY5Y cells transfected with TrkB (unknown origin) assessed as reduction in cell viability incubated for 72 hrs by CCK8 assay. The format is functional, cell-based. In a few lines:
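SH-SY5Y-TrkB cells (SH-SY5Y stably transfected with pRP-TrkB, kept under 0.5 µg/ml puromycin in 1:1 MEM/F-12 with 10% FBS) seeded at 1500-3000/well, left overnight. Compounds 0.000457–3 µM were then added with or without BDNF 10 ng/ml for 72 h. Read-out by CCK8. IC50 came from concentration-response curve fitting, reported as mean ± SD from at least three independent experiments.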
On the technique in general: Formazan colour is commonly taken as a measure of viable cells.

Data set [19] in a line: Drug concentration in Sprague-Dawley rat brain at 25 mg/kg, po administered via gavage incubated for 0.5 hrs by LC/MS-MS analysis. Format: ADME, organism-based. The following applies: read-out: Ct.
Data set [20] is described as follows: Plasma concentration in Sprague-Dawley rat at 25 mg/kg, po administered via gavage incubated for 0.5 hrs by LC/MS-MS analysis. The format is ADME, organism-based.
Data set [21] can be described thus: Plasma concentration in Sprague-Dawley rat at 25 mg/kg, po administered via gavage incubated for 8 hrs by LC/MS-MS analysis. The format is ADME, organism-based.
Data set [22] can be described thus: Ratio of drug concentration in brain to blood of Sprague-Dawley rat at 25 mg/kg, po administered via gavage incubated for 8 hrs by LC/MS-MS analysis. To be noted: brain and blood, read-out: BBR. Format: ADME, organism-based.
Data set [23] concerns SH-SY5Y. Briefly: Neurotoxicity in human SH-SY5Y cells assessed as reduction in cell viability incubated for 72 hrs by CCK8 assay. The format is toxicity, cell-based.

Each structure is given as a SMILES string.

Chain of RAC-alpha serine/threonine-protein kinase (P31749 whole entry): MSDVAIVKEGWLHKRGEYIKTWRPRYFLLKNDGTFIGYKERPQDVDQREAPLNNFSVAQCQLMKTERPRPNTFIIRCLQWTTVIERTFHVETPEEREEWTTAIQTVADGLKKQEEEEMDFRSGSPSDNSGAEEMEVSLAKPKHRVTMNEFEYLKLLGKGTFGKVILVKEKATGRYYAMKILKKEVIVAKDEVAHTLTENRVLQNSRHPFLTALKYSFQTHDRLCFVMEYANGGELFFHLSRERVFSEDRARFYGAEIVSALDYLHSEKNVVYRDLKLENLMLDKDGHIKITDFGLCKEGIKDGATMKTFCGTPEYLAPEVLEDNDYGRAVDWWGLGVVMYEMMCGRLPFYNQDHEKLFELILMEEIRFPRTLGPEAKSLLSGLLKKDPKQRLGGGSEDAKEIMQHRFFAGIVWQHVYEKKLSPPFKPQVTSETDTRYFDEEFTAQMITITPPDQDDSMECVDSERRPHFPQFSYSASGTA
Chain of NT-3 growth factor receptor (Q16288 whole entry, the tested form may be a part): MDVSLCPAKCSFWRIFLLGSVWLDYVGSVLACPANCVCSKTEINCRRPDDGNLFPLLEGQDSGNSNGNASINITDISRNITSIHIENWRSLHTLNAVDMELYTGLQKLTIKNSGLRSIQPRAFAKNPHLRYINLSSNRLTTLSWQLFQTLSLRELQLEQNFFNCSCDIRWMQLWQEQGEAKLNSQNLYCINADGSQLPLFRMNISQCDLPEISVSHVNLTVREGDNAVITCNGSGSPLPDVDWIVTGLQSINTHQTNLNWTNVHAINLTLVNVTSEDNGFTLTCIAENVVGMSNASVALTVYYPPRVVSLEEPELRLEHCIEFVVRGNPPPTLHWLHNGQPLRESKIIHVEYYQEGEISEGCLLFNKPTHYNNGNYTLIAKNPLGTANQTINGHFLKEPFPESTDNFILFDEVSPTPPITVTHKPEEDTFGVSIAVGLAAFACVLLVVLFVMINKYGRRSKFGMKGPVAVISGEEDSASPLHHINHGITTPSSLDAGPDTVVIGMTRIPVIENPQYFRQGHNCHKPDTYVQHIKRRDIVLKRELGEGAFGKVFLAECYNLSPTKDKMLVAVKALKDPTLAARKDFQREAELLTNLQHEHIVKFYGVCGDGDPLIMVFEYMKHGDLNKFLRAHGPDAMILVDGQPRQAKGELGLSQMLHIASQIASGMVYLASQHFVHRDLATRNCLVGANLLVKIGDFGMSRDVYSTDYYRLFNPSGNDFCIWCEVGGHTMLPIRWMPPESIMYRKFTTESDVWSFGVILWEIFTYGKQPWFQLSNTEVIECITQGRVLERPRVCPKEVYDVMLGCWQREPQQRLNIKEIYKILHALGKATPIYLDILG
Chain of Tyrosine-protein kinase ABL1 (P00519 whole entry): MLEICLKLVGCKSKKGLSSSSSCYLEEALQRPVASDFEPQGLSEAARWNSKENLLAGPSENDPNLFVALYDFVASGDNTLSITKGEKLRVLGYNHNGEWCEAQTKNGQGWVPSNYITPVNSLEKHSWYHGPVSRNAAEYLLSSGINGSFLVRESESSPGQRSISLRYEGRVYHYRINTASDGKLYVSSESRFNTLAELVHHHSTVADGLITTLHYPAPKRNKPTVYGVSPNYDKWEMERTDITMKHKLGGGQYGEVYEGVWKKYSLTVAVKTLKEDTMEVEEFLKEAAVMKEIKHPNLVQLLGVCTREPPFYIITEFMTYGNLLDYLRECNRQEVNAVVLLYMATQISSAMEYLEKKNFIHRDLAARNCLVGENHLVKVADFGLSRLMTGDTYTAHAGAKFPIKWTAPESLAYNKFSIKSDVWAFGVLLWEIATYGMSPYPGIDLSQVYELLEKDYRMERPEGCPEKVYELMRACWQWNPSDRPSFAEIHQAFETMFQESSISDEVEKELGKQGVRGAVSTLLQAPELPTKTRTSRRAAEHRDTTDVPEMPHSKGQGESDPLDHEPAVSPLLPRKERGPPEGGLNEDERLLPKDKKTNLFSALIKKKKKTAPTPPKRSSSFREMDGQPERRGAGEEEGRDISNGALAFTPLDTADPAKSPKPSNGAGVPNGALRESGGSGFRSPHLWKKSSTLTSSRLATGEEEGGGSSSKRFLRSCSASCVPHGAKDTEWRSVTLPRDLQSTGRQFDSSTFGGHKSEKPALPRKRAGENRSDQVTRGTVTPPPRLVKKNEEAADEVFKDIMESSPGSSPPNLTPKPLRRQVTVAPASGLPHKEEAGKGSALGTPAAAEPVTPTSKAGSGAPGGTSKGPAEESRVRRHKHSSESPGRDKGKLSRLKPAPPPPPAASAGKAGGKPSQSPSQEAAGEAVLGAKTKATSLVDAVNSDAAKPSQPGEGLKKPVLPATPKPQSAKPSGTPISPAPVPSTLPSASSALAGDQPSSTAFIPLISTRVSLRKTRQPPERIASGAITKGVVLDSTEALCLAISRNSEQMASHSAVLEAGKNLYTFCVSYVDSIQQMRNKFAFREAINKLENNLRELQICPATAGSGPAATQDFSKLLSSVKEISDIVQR

As to `Cc1c(C#Cc2cnc3cnc(-c4ccc(N)cc4)cn23)cccc1C(=O)Nc1cc(CN2CCN(C)CC2)cc(C(C)C)c1`, the Kp at 2 h in data set [1] turned out to be 6. For the same compound, the IC50 in [2] was 10.5 nM; in [3], 2.95 nM; in [4], over 1000 nM; in the data set with SH-SY5Y [18] it was 58 nM. Also, the inhibition entry was “Dose-dependent effect” in data set [5], “Dose-dependent effect” in data set [6], 100% in data set [7] and “Dose-dependent effect” with SH-SY5Y [12]. Besides, the Activity entry in data set [8] was “Not Active”; in data set [9], “Not Active”; in the data set with SH-SY5Y [23], “Non-Toxic”. Besides, the inhibition at 0.008 µM in the data set with SH-SY5Y [10] turned out to be 50.1%; with SH-SY5Y [13], 22.7%. Moreover, the inhibition at 0.04 µM in the data set on SH-SY5Y [11] turned out to be 76.6%; in the data set with SH-SY5Y [14] it was 53.3%; in the data set with SH-SY5Y [16], 61.9%. For the same compound, the inhibition at 0.2 µM in the data set on SH-SY5Y [15] amounted to 82%; in the data set on SH-SY5Y [17], 85.5%. Moreover, the concentration at 0.5 h came to 0.078 ng/mL in data set [19] and 7.33 ng/mL in [20]. This compound also gave a concentration at 8 h in [21] of 6.52 ng/mL. Also, in [22], the Kp at 8 h is 8.3.
